SMILES strings stand for the structures.

Data set [1] deals with T1, Amine oxidase [flavin-containing] B (Bos taurus, UniProt P56560).
T1 sequence (P56560 whole entry): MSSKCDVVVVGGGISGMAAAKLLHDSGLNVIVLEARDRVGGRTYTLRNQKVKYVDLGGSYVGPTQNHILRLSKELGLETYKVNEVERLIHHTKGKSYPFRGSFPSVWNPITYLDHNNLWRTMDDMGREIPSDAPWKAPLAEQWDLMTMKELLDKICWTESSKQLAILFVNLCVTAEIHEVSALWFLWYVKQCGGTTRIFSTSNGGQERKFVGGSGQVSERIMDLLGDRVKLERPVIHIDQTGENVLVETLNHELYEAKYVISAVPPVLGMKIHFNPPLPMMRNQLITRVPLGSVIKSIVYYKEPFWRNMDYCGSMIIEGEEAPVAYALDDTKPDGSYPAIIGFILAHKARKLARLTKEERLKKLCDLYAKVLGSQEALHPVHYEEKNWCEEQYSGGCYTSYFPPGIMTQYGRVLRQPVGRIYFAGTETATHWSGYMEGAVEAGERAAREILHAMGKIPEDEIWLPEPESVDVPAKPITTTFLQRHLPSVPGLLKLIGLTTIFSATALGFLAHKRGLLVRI
Description: Ratio of catalytic constant and Michaelis-Menten constant for MAO-B. The settings on record: cattle. The method, boiled down: (§1)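 MAO-B at 0.08 μM final; activity was calibrated with MPTP at 30 °C and the preparation was stored at –15 °C. Substrate range 100–2000 μM in 100 mM sodium phosphate pH 7.4, with spectrophotometric initial oxidation rates. KM and kcat derived from double-reciprocal plots, and kcat/KM calculated from them.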

For data set [2], the target named is T2, Monoamine oxidase B (amine oxidase [flavin-containing] B) (Bos taurus, UniProt P56560).
T2 sequence (P56560 whole entry): T1 sequence (P56560 whole entry)
Description: (§2) Michaelis-Menten constant for Monoamine oxidase B catalyzed oxidation (KM). Conditions: cattle. Put shortly:
as §1

For data set [3], the target named is T3, Amine oxidase [flavin-containing] A (Homo sapiens, UniProt P21397).
T3 sequence (P21397 whole entry): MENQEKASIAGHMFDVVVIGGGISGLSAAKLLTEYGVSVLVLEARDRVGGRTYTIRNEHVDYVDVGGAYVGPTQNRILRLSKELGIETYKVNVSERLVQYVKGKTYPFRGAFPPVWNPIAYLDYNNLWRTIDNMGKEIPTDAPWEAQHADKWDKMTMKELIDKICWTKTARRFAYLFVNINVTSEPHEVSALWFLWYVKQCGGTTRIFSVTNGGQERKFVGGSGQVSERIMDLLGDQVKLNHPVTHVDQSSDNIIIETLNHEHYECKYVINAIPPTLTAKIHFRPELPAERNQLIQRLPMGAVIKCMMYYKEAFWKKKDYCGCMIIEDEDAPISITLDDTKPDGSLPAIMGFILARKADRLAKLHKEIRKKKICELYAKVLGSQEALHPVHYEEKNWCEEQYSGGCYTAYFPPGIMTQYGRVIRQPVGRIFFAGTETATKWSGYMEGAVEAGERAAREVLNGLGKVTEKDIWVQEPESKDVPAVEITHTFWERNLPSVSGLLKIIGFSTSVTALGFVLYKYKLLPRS
The data set can be described thus: Ratio of catalytic constant and Michaelis-Menten constant for MAO-A. The method, boiled down:
(§3)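 MAO-A at 0.16 μM final, raised to 0.32 μM for one slowly oxidized substrate. The MAO-A preparation was diluted with 3 volumes of phosphate buffer just before use, and its activity was re-checked bimonthly with kynuramine at 30 °C. Substrates at 100–2000 μM in 100 mM sodium phosphate pH 7.4; initial rates by spectrophotometry. kcat and KM from double-reciprocal plots; kcat/KM as their ratio.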

For data set [4], the target named is T1, Amine oxidase [flavin-containing] B. Description: Kinetic value evaluated as catalyzed oxidation rate (kcat). The settings on record: cattle. The method, boiled down:
(§4)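 kcat from initial oxidation rates, read by spectrophotometer, with test compounds at 100–2000 μM final in 100 mM sodium phosphate pH 7.4, using 0.16 μM MAO-A or 0.08 μM MAO-B. kcat and KM came from double-reciprocal plots. Repeat determinations were made on selected substrates at different times.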

Data set [5] concerns the target T4, Monoamine oxidase A (amine oxidase [flavin-containing] A) (Homo sapiens, UniProt P21397).
T4 sequence (P21397 whole entry): T3 sequence (P21397 whole entry)
Description: Michaelis-Menten constant for Monoamine oxidase A catalyzed oxidation (Km). The method, boiled down:
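MAO-A preparation, viscous, diluted with 3 volumes of phosphate buffer just before use; activity standardised with kynuramine at 30 °C. Substrates as oxalate salts at 100–2000 μM final in 100 mM sodium phosphate, pH 7.4, with 0.16 μM MAO-A. Initial oxidation rates were followed spectrophotometrically, and Km came from double-reciprocal plots.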

Data set [6] deals with T3, Amine oxidase [flavin-containing] A. Description: Kinetic value evaluated as catalyzed oxidation (kcat). The method, boiled down:
as §4

Data set [7] has as its target T1, Amine oxidase [flavin-containing] B. The data set is described as §2. Conditions: cattle. Put shortly: as §1
The target in data set [8] is T3, Amine oxidase [flavin-containing] A. The data set can be described thus: Michaelis-Menten constant for Monoamine oxidase A-catalyzed oxidation (KM). The method, boiled down: as §3

As a reminder, the Km is the concentration of substrate that gives half-maximal velocity. As to `CN1CC=C(c2ccccc2)CC1`, the results for the “k cat/Km” value in data set [1] and in data set [3] were 23850 M⁻¹ s⁻¹ and 783 M⁻¹ s⁻¹, respectively. Besides, the Km in data set [2] was 191 µM; in data set [5] it was 654 µM. Also, the k cat in data set [4] was 4.55 s⁻¹; in data set [6], 0.517 s⁻¹.

For `CN1CC=C(Oc2ccc(-c3ccccc3)cc2)CC1`, the “k cat/Km” value turned out to be 6050 M⁻¹ s⁻¹ in data set [1] and 28500 M⁻¹ s⁻¹ in data set [3]. In addition, the Km in data set [7] turned out to be 284 µM; in data set [8], 101 µM. Besides, the results for the k cat in data set [4] and in data set [6] were 1.72 s⁻¹ and 2.88 s⁻¹, respectively.

For `CN1CC=C(Oc2ccccc2)CC1`, the “k cat/Km” value in data set [1] was 69180 M⁻¹ s⁻¹; in data set [3] it was 39320 M⁻¹ s⁻¹. Moreover, the values for the Km in data set [7] and in data set [8] were 58 µM and 55 µM, respectively. The k cat was 4.02 s⁻¹ in data set [4] and 2.17 s⁻¹ in data set [6].

The values above are taken from ChEMBL document CHEMBL1128681, “Studies on the monoamine oxidase (MAO)-catalyzed oxidation of phenyl-substituted 1-methyl-4-phenoxy-1,2,3,6-tetrahydropyridine derivatives: factors contributing to MAO-A and MAO-B selectivity” (J Med Chem, 1995).
